Experimental data taken from ChEMBL document CHEMBL3734648, “The synthesis of indolo[2,3-b]quinoline derivatives with a guanidine group: highly selective cytotoxic agents” (Eur J Med Chem, 2015).
Calls of active or inactive are those of the source. The calls are words filed in the database; no cut-off is given here.

Tests used:
[1] = tested on: A549; assay: Antiproliferative activity against human A549 cells after 72 hrs by sulforhodamine B assay; format: functional, cell-based; details: A549, 72 h
[2] = tested on: MCF7; assay: Antiproliferative activity against human MCF7 cells after 72 hrs by sulforhodamine B assay; format: functional, cell-based; details: MCF7, 72 h
[3] = tested on: LoVo; assay: Antiproliferative activity against human LoVo cells after 72 hrs by sulforhodamine B assay; format: functional, cell-based
[4] = tested on: KB; assay: Antiproliferative activity against human KB cells after 72 hrs by sulforhodamine B assay; format: functional, cell-based
[5] = tested on: BALB/3T3; assay: Cytotoxicity against mouse BALB/3T3 cells assessed as cell viability after 1 hr by sulforhodamine B assay; format: cell-based; details: BALB/3T3, 1 h
[6] = tested on: Candida albicans; assay: Inhibition of biofilm formation of Candida albicans assessed as reduction in cell viability of biofilm after 24 hrs by XTT staining based spectrophotometry; format: functional; details: read-out: ED50 (the source's name)
Procedure, shortened: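 Candida albicans biofilms grown in vitro in 96-well plates, then exposed to compounds, and biofilm cell viability determined. ED50 reported as mean ± SD, n = 3.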

[7] = Induction of DNA intercalation (unknown origin) after 24 hrs by methyl green dye displacement assay
Procedure, shortened: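 Compound displaces methyl green from a DNA/methyl green complex. IC50 is the concentration giving a 50% decrease in the initial absorbance of the DNA/methyl green solution. Mean ± SD, n = 3–5.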

[8] = Hemolytic activity in human RBC after 30 mins by spectrophotometry; format: ADME, cell-based, Erythrocyte; details: for Activity: erythrocyte, 0.5 h; for HC50 at 0.5 h: human red blood cells
Procedure, shortened: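 Human red blood cells incubated with compound over 10^-6 to 5×10^-4 M for 30 min at 37 °C. HC50 taken as the concentration lysing 50% of cells. Mean ± SD of three individual determinations.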

[9] = tested on: erythrocytes (Homo sapiens); assay: Hemolytic activity in human erythrocytes after 30 mins by spectrophotometry
[10] = tested on: A549; assay: Selectivity index, ratio of IC50 for mouse BALB/3T3 cells to IC50 for human A549 cells; format: functional
[11] = tested on: MCF7; assay: Selectivity index, ratio of IC50 for mouse BALB/3T3 cells to IC50 for human MCF7 cells; format: functional
[12] = tested on: KB; assay: Induction of cell cycle arrest in human KB cells assessed as accumulation at G0/G1 phase at 1 uM after 72 hrs by propidium iodide staining based flow cytometry (reference value: 53.2 +/- 5.8%); format: functional
Procedure, shortened: (§1)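 KB cells exposed for 72 h at […]. Cell-cycle phase distribution (G0/G1, S, G2/M) given as mean ± SD from independent experiments. Treated cells compared with control cells by Mann–Whitney U test, significance at p ≤ 0.05.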

[13] = tested on: KB; assay: Induction of cell cycle arrest in human KB cells assessed as accumulation at G0/G1 phase at 0.5 uM after 72 hrs by propidium iodide staining based flow cytometry (reference value: 53.2 +/- 5.8%); format: functional; procedure, shortened: as §1
[14] = tested on: KB; assay: Induction of cell cycle arrest in human KB cells assessed as accumulation at G0/G1 phase at 0.25 uM after 72 hrs by propidium iodide staining based flow cytometry (reference value: 53.2 +/- 5.8%); format: functional; procedure, shortened: as §1
[15] = tested on: KB; assay: Induction of cell cycle arrest in human KB cells assessed as accumulation at S phase at 1 uM after 72 hrs by propidium iodide staining based flow cytometry (reference value: 32.1 +/- 5.4%); format: functional; procedure, shortened: as §1
[16] = tested on: KB; assay: Induction of cell cycle arrest in human KB cells assessed as accumulation at S phase at 0.5 uM after 72 hrs by propidium iodide staining based flow cytometry (reference value: 32.1 +/- 5.4%); format: functional; procedure, shortened: as §1
[17] = tested on: KB; assay: Induction of cell cycle arrest in human KB cells assessed as accumulation at S phase at 0.25 uM after 72 hrs by propidium iodide staining based flow cytometry (reference value: 32.1 +/- 5.4%); format: functional; procedure, shortened: as §1
[18] = tested on: KB; assay: Induction of cell cycle arrest in human KB cells assessed as accumulation at G2/M phase at 1 uM after 72 hrs by propidium iodide staining based flow cytometry (reference value: 14.7 +/- 1.1 %); format: functional; procedure, shortened: as §1
[19] = tested on: KB; assay: Induction of cell cycle arrest in human KB cells assessed as accumulation at G2/M phase at 0.5 uM after 72 hrs by propidium iodide staining based flow cytometry (reference value: 14.7 +/- 1.1 %); format: functional; procedure, shortened: as §1
[20] = tested on: KB; assay: Induction of cell cycle arrest in human KB cells assessed as accumulation at G2/M phase at 0.25 uM after 72 hrs by propidium iodide staining based flow cytometry (reference value: 14.7 +/- 1.1 %); format: functional; procedure, shortened: as §1
[21] = tested on: KB; assay: Induction of mitochondrial membrane potential loss in human KB cells at 0.5 to 1 uM after 72 hrs by JC-1 staining based flow cytometric analysis; format: functional
Procedure, shortened: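 Mitochondrial membrane potential of KB cells read after 72 h exposure at 1.0 and 0.5. Fraction of cells with reduced potential compared with control cells, significance at p ≤ 0.05.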

[22] = tested on: KB; assay: Induction of apoptosis in human KB cells assessed as apoptotic cells at 1 uM after 72 hrs by Annexin V/propidium iodide staining-based flow cytometry (reference value: 4.8 +/- 2.4 %); format: functional
Procedure, shortened: (§2)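 Apoptosis and necrosis in KB cells after 72 h exposure at 1.0 or 0.5. Staining with annexin V (AV) and propidium iodide (PI). Cells scored as live (AV−/PI−), apoptotic (AV+/PI−) or necrotic (AV+/PI+). Values as mean ± SD, compared with control cells at p ≤ 0.05.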

[23] = tested on: KB; assay: Induction of apoptosis in human KB cells assessed as apoptotic cells at 0.5 uM after 72 hrs by Annexin V/propidium iodide staining-based flow cytometry (reference value: 4.8 +/- 2.4 %); format: functional; procedure, shortened: as §2
[24] = tested on: KB; assay: Induction of apoptosis in human KB cells assessed as necrotic cells at 1 uM after 72 hrs by Annexin V/propidium iodide staining-based flow cytometry (reference value: 3.9 +/- 0.8 %); format: functional; procedure, shortened: as §2
[25] = tested on: KB; assay: Induction of apoptosis in human KB cells assessed as necrotic cells at 0.5 uM after 72 hrs by Annexin V/propidium iodide staining-based flow cytometry (reference value: 3.9 +/- 0.8 %); format: functional; procedure, shortened: as §2
[26] = tested on: KB; assay: Induction of apoptosis in human KB cells assessed as live cells at 1 uM after 72 hrs by Annexin V/propidium iodide staining-based flow cytometry (reference value: 91.3 +/- 3.1 %); format: functional; procedure, shortened: as §2
[27] = tested on: KB; assay: Induction of apoptosis in human KB cells assessed as live cells at 0.5 uM after 72 hrs by Annexin V/propidium iodide staining-based flow cytometry (reference value: 91.3 +/- 3.1 %); format: functional; procedure, shortened: as §2
[28] = tested on: KB; assay: Induction of apoptosis in human KB cells assessed as induction of caspase-3/7 activity at 1 uM after 72 hrs by Ac-DEVD-ACC-based fluorescence assay relative to control; format: functional
Procedure, shortened: (§3)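 KB cells treated for 72 h at 1.0 or 0.5. Caspase-3/7 activity measured by an enzymatic assay, normalized to protein content and expressed relative to untreated control. Significance versus control at p ≤ 0.05.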

[29] = tested on: KB; assay: Induction of apoptosis in human KB cells assessed as induction of caspase-3/7 activity at 0.5 uM after 72 hrs by Ac-DEVD-ACC-based fluorescence assay; format: functional, cell-based; procedure, shortened: as §3

Compound	IC50 [1] [µM]	IC50 [2] [µM]	IC50 [3] [µM]	IC50 [4] [µM]	IC50 [7] [µM]	IC50 [5] [µM]	EC50 [6] [µM]	further results
Cc1c2c3cc(NC(=O)CNC(=N)N)ccc3nc-2n(C)c2ccccc12.Cl.Cl.Cl	1.82	4.75	0.83	3.88	40.5	4.47	4.2	Activity [8]: Dose-dependent effect; HC50 at 0.5 h [8]: 192 µM
CCOc1ccc(-c2nc3ccc(-c4nc5ccc(N6CCN(C)CC6)cc5[nH]4)cc3[nH]2)cc1					12.1			
Cc1c2c3ccccc3nc-2n(C)c2ccccc12					367			HC50 at 0.5 h [9]: 120 µM
Cc1c2c3cc(NC(=O)[C@@H]4CCCN4C(=N)N)ccc3nc-2n(C)c2ccccc12	11	7.85	7.76	15.6		31.9		
Cc1c2ccccc2nc2c1c1cc(NC(=N)N)ccc1n2CCN(C)C.Cl.Cl.Cl.Cl	3.24	0.81	9.38	0.87	101	30	287	Activity [12]: 33.4%; Activity [13]: 43.8%; Activity [14]: 51.6%; Activity [15]: 46.9%; Activity [16]: 31.6%; Activity [17]: 31.1%; Activity [18]: 19.6%; Activity [19]: 24.6%; Activity [20]: 17.3%; Activity [21]: 11%; Activity [22]: 24.4%; Activity [23]: 32.5%; Activity [24]: 7.5%; Activity [25]: 5.9%; Activity [26]: 68.1%; Activity [27]: 61.5%; fold change (FC) [28]: 2
Cc1c2ccccc2nc2c1c1cc(NC(=O)CNC(=N)N)ccc1n2CCN(C)C	1.96	2.31	0.82	1.23		3.55		

Continued by falling IC50 [1], values first:

IC50 [1] [µM]	IC50 [2] [µM]	IC50 [3] [µM]	IC50 [4] [µM]	IC50 [7] [µM]	Compound	IC50 [5] [µM]	EC50 [6] [µM]	further results
6.22	2.06	8.31	7.37		Cc1c2ccccc2nc2c1c1cc(NC(=O)[C@@H]3CCCN3C(=N)N)ccc1n2CCN(C)C	13.4		
0.88	0.33	0.077	0.86	125	Cc1c2ccccc2nc2c1c1cc(N)ccc1n2CCN(C)C	0.56	34.2	
0.74	0.75	0.09	1.13	80.3	Cc1c2ccccc2nc2c1c1cc(NC(=O)CN)ccc1n2CCN(C)C.Cl.Cl.Cl	0.61	74.3	Activity [8]: Dose-dependent effect; HC50 at 0.5 h [8]: 80.3 µM
0.27	0.32	0.06	0.38	42.2	Cc1c2ccccc2nc2c1c1cc(NC(=O)[C@@H]3CCCN3)ccc1n2CCN(C)C	0.36	25.5	
0.16	0.52	0.07	0.72	150	Cc1c2c3cc(N)ccc3nc-2n(C)c2ccccc12	0.54	41	
0.14	0.06	76.9	0.88	71.5	Cc1c2c3cc(NC(=N)N)ccc3nc-2n(C)c2ccccc12.Cl.Cl	66.4	197	Ratio IC50 [10]: 600; Ratio IC50 [11]: 600; Activity [12]: 32.8%; Activity [13]: 29.2%; Activity [14]: 39.5%; Activity [15]: 48.6%; Activity [16]: 39.8%; Activity [17]: 35.3%; Activity [18]: 18.6%; Activity [19]: 31%; Activity [20]: 25.3%; Activity [21]: 11%; Activity [22]: 25.7%; Activity [23]: 43.7%; Activity [24]: 12.2%; Activity [25]: 8.2%; Activity [26]: 62.1%; Activity [27]: 41.1%; fold change (FC) [28]: 5; Activity [29]: Active
